Screens: PubChem, Broad Institute
The full list was thinned out, with hits kept by preference.
IDH1 R132H inh: inhibitors of IDH1 R132H reductase, primary screen, biochemical, plate reader, single point; Isocitrate dehydrogenase [NADP] cytoplasmic (Homo sapiens), O75874; diaphorase/resazurin fluorescence, 60 min; inhibition, % at 10 µM; 70,000 tested, 0.18% active; AID 624101, 2012; in the data active = inhibition above about 34%; inconclusive = no clear call, values can overlap the other calls; inactive = below about 11%;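 also: 0% = DMSO and 100% = no enzyme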
T cruzi growth-1: T. cruzi intracellular proliferation inhibitors, primary screen, cell-based, beta-gal Tulahuen parasites, NIH3T3 host, luminescence | T. cruzi beta-gal in NIH3T3, GalScreen luminescence, 90 h | 77,000 tested, 5.9% active | inhibition, % at 8.34 µM;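 active = mean inhibition above about 93%, with at least 55% of replicates each passing it, limit read from the data, passing the limit was not always enough; inconclusive = only one of those two conditions holds; inactive = neither condition holds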
GASC1 inh: inhibitors of GASC-1 (KDM4C) histone demethylase, primary screen, biochemical, single concentration HTS; GST-KDM4C 2-372, H3K9me3 peptide, LANCE TR-FRET; 96,000 tested, 0.15% active; inhibition, % at 12.5 µM; AID 720574, 2013; Lysine-specific demethylase 4C (Homo sapiens), Q9H3R0;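 active = mean replicate inhibition above about 25%, with at least 55% of replicates also reaching it, limit read from the data, passing the limit was not always enough; inconclusive = only one of those two conditions met; inactive = neither condition met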
Target sequence (Q9H3R0 2-372 limits assumed): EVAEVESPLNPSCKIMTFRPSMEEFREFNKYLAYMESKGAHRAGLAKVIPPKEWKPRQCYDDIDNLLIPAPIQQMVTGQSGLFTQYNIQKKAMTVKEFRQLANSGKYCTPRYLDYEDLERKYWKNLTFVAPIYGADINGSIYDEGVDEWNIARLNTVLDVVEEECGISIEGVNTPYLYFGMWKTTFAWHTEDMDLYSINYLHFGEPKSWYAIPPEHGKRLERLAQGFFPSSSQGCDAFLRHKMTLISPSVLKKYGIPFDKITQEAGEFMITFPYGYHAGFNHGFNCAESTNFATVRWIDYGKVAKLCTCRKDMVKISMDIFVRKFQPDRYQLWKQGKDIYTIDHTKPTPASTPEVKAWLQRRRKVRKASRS
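Test system: N-terminal GST-fused human GASC-1 (KDM4C) fragment, residues 2-372; quantity: GASC-1 enzyme at 10 nM final in reaction; dosing: single dose; schedule: 30 min demethylation and 1 h detection at room temperature; signal: LANCE TR-FRET, excitation 340 nm, emissions 618 and 671 nm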
T cruzi growth-2: T. cruzi intracellular proliferation inhibitors, confirmation, cell-based, NIH3T3 host, beta-gal parasite, luminescence, cherry-pick; shares compounds with T cruzi growth-1; T. cruzi beta-gal in NIH3T3, GalScreen luminescence, 90 h; inhibition, % at 8.35 µM; 5,600 tested, 72% active;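 active = mean replicate inhibition above about 95% and at least 55% of replicates individually reaching it, limit read from the data; inconclusive = only one of the two criteria is met; inactive = neither criterion is met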
T cruzi growth-3: inhibitors of intracellular T. cruzi replication, confirmation, NIH3T3 host cells, beta-gal parasites, cherry-pick, set 2; shares compounds with T cruzi growth-1; T. cruzi beta-gal in NIH3T3, GalScreen luminescence, 90 h; inhibition, % at 2.09 µM; 5,600 tested, 21% active; AID 651740, 2012;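 active = mean inhibition above about 95%, with at least 55% of replicates also reaching it, limit read from the data; inconclusive = meets just one of the two conditions; inactive = meets neither condition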;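 also: plate controls were neutral control median for no effect and positive control median for full effect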
NIH3T3 tox: cytotoxicity in mouse NIH/3T3 fibroblasts, confirmation, cytotoxicity control for T. cruzi proliferation inhibitor project, cell-based, cherry-pick, single point; NIH/3T3 viability, CellTiter-Glo ATP luminescence, 90 h; 5,600 tested, 14% active; shares compounds with T cruzi growth-1; cytotoxicity (signal decrease), % at 8.35 µM;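 active = mean signal decrease across replicates above about 35% based on untreated-well scatter, with enough replicates individually passing, limit read from the data; inconclusive = no rule stated though some were filed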;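 also: 0% = median of neutral control wells and 100% = median of positive control wells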
NIH3T3 tox 2: NIH/3T3 fibroblast cytotoxicity, confirmation, cytotoxicity control, cell-based, cherry-pick, single point, set 2. AID 651744, 2012. shares compounds with T cruzi growth-1. 5,600 tested, 56% active. NIH/3T3 viability, CellTiter-Glo ATP luminescence, 90 h. inhibition, % at 24.9 µM;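 active = mean loss of cell viability signal at or above a set limit, and enough replicates individually reaching it; inconclusive = meets only the mean limit or only the replicate share; inactive = meets neither condition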;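 also: 0% = median of neutral control wells and 100% = median of positive control wells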
* = called active by the depositor; ? = inconclusive; . = not tested or not shown.

SMILES	IDH1 R132H inh	T cruzi growth-1	GASC1 inh	T cruzi growth-2	T cruzi growth-3	NIH3T3 tox	NIH3T3 tox 2
Cc1cc(Cl)ccc1NC(=O)c1ccc(OCC(=O)Nc2ccccc2)cc1	0	.	.	.	.	.	.
O=C(C[C@H]1C[C@H]2c3cc(NC(=O)Nc4ccc(C(F)(F)F)cc4)ccc3O[C@H]2[C@@H](CO)O1)NCc1ccc(Cl)cc1	-1	67	0	.	.	.	.
CS(=O)(=O)N(CC(=O)Nc1ccccc1-c1ccccc1)c1ccccc1Cl	0	.	.	.	.	.	.
O=S(=O)(c1ccccc1)N1CCCCN2[C@H](CO)[C@H](c3ccc(-c4ccccc4F)cc3)[C@@H]2C1	.	103*	1	106*	84	-9	42*
C[C@@H]1CN([C@H](C)CO)C(=O)c2cc(C#CCc3ccccc3)cnc2O[C@H]1CN(C)C(=O)C1CCCCC1	2	105	0	.	.	.	.
COc1ccc(S(=O)(=O)N(C)C[C@H]2OCCCC[C@@H](C)Oc3ccc(NS(=O)(=O)c4ccc(F)cc4)cc3C(=O)N([C@@H](C)CO)C[C@@H]2C)cc1	.	104*	1	103*	76	10	8
Cc1cccc(-c2ccc([C@H]3[C@H](CO)N4CCCCN(S(=O)(=O)c5cccs5)C[C@@H]34)cc2)c1	.	115*	-1	108*	78	29	105*
Clc1ccc(-n2c(SCc3nc4ccccc4s3)nnc2-c2cccs2)cc1	0	.	.	.	.	.	.
CCOC(=O)c1cnc2c(C)cc(Cl)cc2c1NCCN1CCOCC1	0	.	.	.	.	.	.
C=C1[C@]2(C)C[C@@H]3C(=C)[C@@]4(C=CC(=O)OC4(C)C)CC[C@@]3(C)[C@]13C(=O)O[C@H](C)[C@]3(O)C2=O	1	.	.	.	.	.	.
Cc1ccc(S(=O)(=O)CCSc2cccc(C(=O)Nc3ccccc3)c2)cc1	0	.	.	.	.	.	.
O=C(C[C@H]1C[C@H]2c3cc(NS(=O)(=O)c4ccc(F)cc4)ccc3O[C@H]2[C@H](CO)O1)NCc1ccc(-c2ccccc2)cc1	1	101*	-6	87	101*	66*	67*
CC(C)=CCC/C(C)=C/CC/C(C)=C/Cc1c(C)cc(O)cc1O	3	.	.	.	.	.	.
CCCC#Cc1ccc2c(c1)O[C@@H](CN(C)C(=O)CC1CC1)[C@@H](C)CN([C@H](C)CO)S2(=O)=O	-1	73	-1	.	.	.	.
CC(C)CC#Cc1ccc2c(c1)O[C@H](CN(C)Cc1ccccc1)[C@H](C)CN([C@@H](C)CO)S2(=O)=O	-1	122*	0	93	111*	21	107*
Cc1cccc(NC(=O)C2CN(S(=O)(=O)c3ccccc3)CCN2S(=O)(=O)c2ccccc2)c1 (stereo not given)	0	.	.	.	.	.	.
C[C@H](CO)N1C[C@H](C)[C@H](CN(C)Cc2ccc(C(F)(F)F)cc2)OCCCC[C@H](C)Oc2ccc(N(C)C)cc2C1=O	.	62	4	.	.	.	.
COc1ccc(C#Cc2ccc([C@@H]3[C@H]4CN(S(=O)(=O)c5ccccc5)CCCCN4[C@H]3CO)cc2)cc1	.	46	0	.	.	.	.
C[C@@H]1CN([C@@H](C)CO)S(=O)(=O)c2ccc(-c3ccncc3)cc2O[C@H]1CN(C)C(=O)Nc1ccc(F)cc1	.	102*	-3	101*	86	-11	64*
OC[C@@H]1[C@H](c2ccc(-c3ccccc3F)cc2)[C@@H]2CN(Cc3ccncc3)CCCCN12	.	?	4	107*	26	15	90*
O=C(C[C@@H]1C[C@H]2c3cc(NS(=O)(=O)c4ccc(F)cc4)ccc3O[C@H]2[C@H](CO)O1)NCc1ccccc1	0	-76	-3	.	.	.	.
